Activity calls are given as the source filed them. The rule behind the calls is not given here.

Here are results for eight compounds from ChEMBL document CHEMBL1152488, “Synthesis and evaluation of pyrido[1,2-a]pyrimidines as inhibitors of nitric oxide synthases” (Eur J Med Chem, 2009).

Data set [1] in a line: Dissociation constant, pKa of the compound. The class given is physicochemical. The essentials: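 UV spectrophotometric titration. Compound dissolved in 10% aqueous methanol, then mixed 1:1 with NaOH (0.002–6 M) and 1 M HCl to a final 150 µM. Absorbance read at 312 nm across the pH series.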
Data set [2] has as its target T1, Nitric oxide synthase, inducible (Mus musculus, UniProt P29477).
T1 sequence (P29477 whole entry): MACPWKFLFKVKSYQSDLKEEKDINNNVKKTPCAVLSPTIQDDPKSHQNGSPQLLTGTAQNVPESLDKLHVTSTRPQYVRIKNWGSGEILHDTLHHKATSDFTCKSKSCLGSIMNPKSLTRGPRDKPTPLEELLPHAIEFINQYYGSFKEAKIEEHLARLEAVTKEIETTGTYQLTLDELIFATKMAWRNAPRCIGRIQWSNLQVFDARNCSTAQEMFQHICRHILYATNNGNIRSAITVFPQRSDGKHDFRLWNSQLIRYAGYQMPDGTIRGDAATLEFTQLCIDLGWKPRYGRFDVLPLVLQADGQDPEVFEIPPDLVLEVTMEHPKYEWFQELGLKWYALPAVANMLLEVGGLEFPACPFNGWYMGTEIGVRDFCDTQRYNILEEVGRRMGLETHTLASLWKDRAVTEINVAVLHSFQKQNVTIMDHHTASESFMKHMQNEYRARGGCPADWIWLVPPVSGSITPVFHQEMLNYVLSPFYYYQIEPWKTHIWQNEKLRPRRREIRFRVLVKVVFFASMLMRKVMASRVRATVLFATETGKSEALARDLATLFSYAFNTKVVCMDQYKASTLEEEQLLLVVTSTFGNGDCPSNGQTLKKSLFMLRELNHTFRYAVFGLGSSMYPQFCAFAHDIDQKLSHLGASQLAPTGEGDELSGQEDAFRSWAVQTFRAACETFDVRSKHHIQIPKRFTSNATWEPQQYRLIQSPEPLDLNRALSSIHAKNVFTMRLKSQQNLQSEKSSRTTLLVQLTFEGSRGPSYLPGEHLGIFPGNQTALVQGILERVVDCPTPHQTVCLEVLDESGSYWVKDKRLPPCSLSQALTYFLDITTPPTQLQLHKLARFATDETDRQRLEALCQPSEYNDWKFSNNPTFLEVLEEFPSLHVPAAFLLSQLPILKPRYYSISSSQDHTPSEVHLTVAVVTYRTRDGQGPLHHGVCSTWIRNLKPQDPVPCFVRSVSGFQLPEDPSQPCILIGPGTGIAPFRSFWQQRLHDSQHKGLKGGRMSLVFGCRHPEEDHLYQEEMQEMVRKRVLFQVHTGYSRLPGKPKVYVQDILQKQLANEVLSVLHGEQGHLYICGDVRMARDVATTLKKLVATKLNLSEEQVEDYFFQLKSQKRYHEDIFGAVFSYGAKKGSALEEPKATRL
Kind of data set: Inhibition of mouse iNOS expressed in insect Sf9 cells by competitive binding assay.

In another data set the target is T2, Nitric oxide synthase 3 (Bos taurus, UniProt P29473).
T2 sequence (P29473 whole entry): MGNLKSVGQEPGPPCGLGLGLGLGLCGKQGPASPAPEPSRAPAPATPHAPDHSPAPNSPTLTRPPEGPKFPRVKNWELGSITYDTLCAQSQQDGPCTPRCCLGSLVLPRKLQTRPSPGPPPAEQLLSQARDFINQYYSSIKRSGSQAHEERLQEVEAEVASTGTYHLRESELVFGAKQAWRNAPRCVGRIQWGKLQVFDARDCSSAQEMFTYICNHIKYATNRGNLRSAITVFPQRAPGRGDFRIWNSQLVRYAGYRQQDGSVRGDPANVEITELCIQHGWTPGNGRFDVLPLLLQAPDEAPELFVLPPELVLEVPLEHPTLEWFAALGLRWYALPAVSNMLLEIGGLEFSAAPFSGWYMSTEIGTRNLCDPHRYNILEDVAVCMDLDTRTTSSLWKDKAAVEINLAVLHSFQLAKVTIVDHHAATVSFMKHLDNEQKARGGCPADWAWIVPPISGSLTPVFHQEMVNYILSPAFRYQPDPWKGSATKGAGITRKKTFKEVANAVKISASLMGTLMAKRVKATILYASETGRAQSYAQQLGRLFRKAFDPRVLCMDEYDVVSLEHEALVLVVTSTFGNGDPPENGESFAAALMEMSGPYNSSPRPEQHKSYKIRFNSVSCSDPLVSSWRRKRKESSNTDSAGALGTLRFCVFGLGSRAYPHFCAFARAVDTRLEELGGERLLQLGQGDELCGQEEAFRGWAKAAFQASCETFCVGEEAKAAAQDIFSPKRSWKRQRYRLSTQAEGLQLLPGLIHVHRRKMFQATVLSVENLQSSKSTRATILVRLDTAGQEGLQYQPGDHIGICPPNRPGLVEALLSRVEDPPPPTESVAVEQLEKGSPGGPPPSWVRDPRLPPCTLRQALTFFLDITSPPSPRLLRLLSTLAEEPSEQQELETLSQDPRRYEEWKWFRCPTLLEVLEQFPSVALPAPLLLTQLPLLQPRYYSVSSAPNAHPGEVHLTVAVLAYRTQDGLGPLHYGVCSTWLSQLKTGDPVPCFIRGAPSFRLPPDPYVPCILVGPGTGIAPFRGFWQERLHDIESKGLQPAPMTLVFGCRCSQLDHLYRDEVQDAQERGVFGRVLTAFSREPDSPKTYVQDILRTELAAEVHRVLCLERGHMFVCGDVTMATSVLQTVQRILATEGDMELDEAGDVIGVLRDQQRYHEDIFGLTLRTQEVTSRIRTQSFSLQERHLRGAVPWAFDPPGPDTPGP
Kind of data set: Inhibition of bovine recombinant eNOS expressed in Escherichia coli assessed as conversion of [gamma-14C]L-arginine to [14C]L-citrulline by radioactive assay. In a few lines:
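CaCl2/CaM present for nNOS (S. cerevisiae) and eNOS (E. coli) but omitted for iNOS (E. coli). Citrulline separated by Dowex cation exchange, then scintillation counting.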

The target of data set [3] is T1, Nitric oxide synthase, inducible. Kind of data set: Inhibition of mouse recombinant iNOS expressed in Escherichia coli assessed as conversion of [14C]L-arginine to [14C]L-citrulline by radioactive assay.
Data set [4] concerns the target T3, Nitric oxide synthase, inducible (Mus musculus) (UniProt P29477).
T3 sequence (whole entry): T1 sequence (P29477 whole entry)
Kind of data set: Inhibition of mouse iNOS expressed in insect Sf9 cells at 1 mM preincubated for 15 mins followed by compound dilution.

Data set [5] has as its target T1, Nitric oxide synthase, inducible. Kind of data set: Inhibition of mouse recombinant iNOS expressed in Escherichia coli assessed as NADPH consumption after 2 mins by spectrophotometry. The essentials: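 Murine iNOS from E. coli (15–50 nM final) in 50 mM Hepes pH 7.4 with 5 mM DTT, 100 µM CaCl2, 200 µM NADPH, 10 µM H4B, 100 µM L-arginine and 100 µM compound. Cofactors and compound preincubated 2 min at 37 °C, enzyme added, and A340 followed for 3 min (ε 6.2 mM-1 cm-1). Given as % of 1% DMSO control NADPH oxidase rate.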

Compound `O=C(c1ccc(Br)cc1)C1CN=C2C=CC=CN2C1` (configuration not stated) returned a pKa in data set [1] of 12.4.

For `COc1ccc(-c2ccc(C(=O)C3CN=C4C=C(C)C=CN4C3)cc2)cc1.Cl` (configuration not stated), in data set [2], the Ki is 15 µM. In addition, the IC50 at Nitric oxide synthase 3 was determined as 60 µM.

Turning to `CC1=CC2=NCC(C(=O)c3ccc4cc(C)ccc4c3)CN2C=C1.[O-][Cl+3]([O-])([O-])O` (configuration not stated), the affinity in data set [2] corresponds to a Ki of 23 µM.

Take `CC1=CC2=NCC(C(=O)c3ccc(-c4ccc(Br)cc4)cc3)CN2C=C1.[O-][Cl+3]([O-])([O-])O` (configuration not stated): the Ki in data set [2] worked out at 14 µM. In addition, the IC50 in data set [3] was 28 µM. In data set [4], the result was inactive.

Take `CC1=CC2=NCC(C(=O)c3ccc4cc(C)ccc4c3)CN2C(C)=C1.[O-][Cl+3]([O-])([O-])O` (configuration not stated): the IC50 at Nitric oxide synthase 3 was determined as 53 µM.

`CC1=CC2=NCC(C(=O)c3ccc(-c4ccc(C#N)cc4)cc3)CN2C=C1.Cl` (configuration not stated): the figures for the half-inhibitory concentration (IC50) (at Nitric oxide synthase 3; in data set [5]) were 12 µM and 11 µM, respectively.

In the case of `CC1=CC2=NCC(C(=O)c3ccc(OCc4ccc(Cl)cc4)cc3)CN2C=C1.[O-][Cl+3]([O-])([O-])O` (configuration not stated), the IC50 at Nitric oxide synthase 3 worked out at 12 µM.

On to `CC1=CC2=NCC(C(=O)c3ccc(-c4ccc(Br)cc4)cc3)CN2C(C)=C1` (configuration not stated), for which, on Nitric oxide synthase 3, the half-inhibitory concentration (IC50) was determined as 188 µM.
